Measurements as given in ChEMBL document CHEMBL1153490, “Spiroadamantyl 1,2,4-trioxolane, 1,2,4-trioxane, and 1,2,4-trioxepane pairs: relationship between peroxide bond iron(II) reactivity, heme alkylation efficiency, and antimalarial activity” (Bioorg Med Chem Lett, 2009).
≈ marks a conversion by molar mass, not a printed value.

Legend:
[1] = tested on: Plasmodium falciparum (NF54); experiment: Antimalarial activity against chloroquine-sensitive Plasmodium falciparum NF54
Plasmodium berghei = experiment: Antimalarial activity as reduced parasitaemia after 3 days against Plasmodium berghei infected NMRI mice (Mus musculus) at 100 mg/kg peroral dose; format: functional; set-up: scale not given: the % may be the effect or the level left; conditions: route oral
Procedure, shortened: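 Groups of three P. berghei-infected NMRI mice were dosed orally one day post-infection at 100 mg/kg. Compounds were dissolved or suspended in 3% ethanol and 7% Tween 80.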

Plasmodium falciparum = experiment: Antimalarial activity against chloroquine-resistant Plasmodium falciparum K1 […]; format: functional, organism-based
[2] = Induction of heme alkylation measured within 30 seconds by visible spectrophotometry; set-up: concentration or dose not given beside the values

SMILES	IC50 [1] [µg/mL]	Activity (Plasmodium berghei) [%]	IC50 (Plasmodium falciparum) [µg/mL]	Activity [2] [%]
C[C@]1(c2ccccc2)COC2(OO1)C1CC3CC(C1)CC2C3 (stereo not given in full)	0.022 (≈ 0.0732 µM)	0	0.019 (≈ 0.0632 µM)	
C[C@@H]1CC[C@H]2[C@@H](C)C(=O)O[C@@H]3O[C@@]4(C)CC[C@@H]1[C@]32OO4 [ARTEMISININ]	0.0028 (≈ 0.00992 µM)	98		
C[C@@]1(c2ccccc2)OOC2(O1)C1CC3CC(C1)CC2C3 (stereo not given in full)	0.0034 (≈ 0.0119 µM)	99	0.0029 (≈ 0.0101 µM)	67
c1ccc([C@@H]2OOC3(O2)C2CC4CC(C2)CC3C4)cc1 (stereo not given in full)	> 1	25	0.4 (≈ 1.47 µM)	50
c1ccc([C@H]2CCOC3(OO2)C2CC4CC(C2)CC3C4)cc1 (stereo not given in full)	> 1			1
c1ccc([C@H]2COC3(OO2)C2CC4CC(C2)CC3C4)cc1 (stereo not given in full)	0.019 (≈ 0.0663 µM)	96	0.0091 (≈ 0.0318 µM)	55
C1CCC2(CC1)OOC1(O2)C2CC3CC(C2)CC1C3 (stereo not given)	0.0014 (≈ 0.0053 µM)	>99.99		86
C1CCC2(CC1)COC1(OO2)C2CC3CC(C2)CC1C3 (stereo not given)	0.044 (≈ 0.158 µM)	0	0.054 (≈ 0.194 µM)	45
CC(C)(N)CNC(=O)C[C@H]1CC[C@]2(CC1)OO[C@]1(O2)C2CC3CC(C2)CC1C3				83
C1CC[C@]2(CC1)CCO[C@]1(OO2)C2CC3CC(C2)CC1C3	> 1	0		25
